Bioassay records (PubChem)
This is a sample that favours compounds with a hit; in the whole collection about 3.9% have one here.
HSF1 activator – HSF-1 activators, primary screen, NIH3T3-HGL cells, MG132 stress, luminescence, single point | NIH3T3-HGL HSF-1 luciferase reporter, 8 h; 100% = twice DMSO control signal | activation, % at 9 µM | actives 1.7% (n = 300,000) | AID 504408, 2011;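 active means mean replicate activation of at least 50% with a set share of replicates each reaching 50%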
HSP90 refold inh – HSP90 inhibitors, primary screen, cell lysate, luminescence. actives 0.91% (n = 290,000). inhibition, % at 5.6 µM. Rabbit reticulocyte lysate, luciferase refolding luminescence, 3 h. Heat shock protein HSP 90 (rabbit reticulocyte lysate; luciferase refolding);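 active means inhibition above the screen-wide mean plus 3 SD, computed separately per campaign, cut at about 16% in these data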;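 further: inhibitors lower the luminescence because luciferase stays unfolded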
FID counter – compounds displacing fluorescent DNA intercalator, primary screen, artefact control for HCV NS3 helicase inhibitor project, biochemical, FID fluorescence. DNA fluorescent intercalator displacement. inhibition, % at 7.9 µM. actives 0.17% (n = 290,000); in the data active means inhibition above about 37%;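 further: higher means more ethidium bromide displaced from hairpin DNA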
HCV NS3 hel inh – inhibitors of HCV NS3 helicase, primary screen, biochemical, Cy5 molecular beacon fluorescence; Hepatitis C virus NS3 helicase; inhibition, % at 10.9 µM; actives 0.56% (n = 290,000); AID 1800, 2009; NS3 helicase DNA unwinding;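 active means inhibition above the mean of all tested compounds plus 3 SD, set per campaign, cut at about 35% in these data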
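assay system = NS3 helicase fragment of HCV | buffer or medium = MOPS pH 6.5, MgCl2, DTT, Tween20, BSA | timing = 60 min unwinding reaction at 25 °C after ATP addition | signal = Cy5 beacon fluorescence read at start and 1 h | read-out basis = % inhibition of unwinding | control set = low DMSO, high thioflavine S at 110 µM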
HSF1 inhib – HSF1 inhibitors in luciferase reporter cells, primary screen, cell-based, NIH3T3, luminescence; NIH3T3-HGL HSE-luciferase, MG132-induced, luminescence 8 h; stronger effect = lower value; activity change, negative = inhibition, % at 7.5 µM (by protocol); actives 0.77% (n = 300,000); AID 2098, 2009;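 active means more than half of replicate wells show activity change below -50%, luminescence cut by over half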;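 further: luciferase reports HSF-1 transcriptional activity via heat shock element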
HCV core dimer – inhibitors of HCV core protein dimerization, primary screen, biochemical, TR-FRET, high-throughput; actives 0.33% (n = 300,000); TR-FRET GST/Flag-core106 dimerization, 1536-well; inhibition, % at 5 µM;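 active means inhibition above the mean of all tested compounds plus 3 SD, set per screening campaign, cut at about 45% in these data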
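assay system = GST-tagged and Flag-tagged HCV core protein residues 1-106 | controls = unlabelled core106 and no-GST-core106 wells | incubation = compound-protein-antibody incubation 4 h at 22.5 °C | probe or stimulus = Eu donor and XL665 acceptor anti-tag antibodies | read-out = % inhibition based on acceptor/donor emission ratio | signal = TR-FRET 671 and 617 nm emission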
HSP90 confirm – HSP90 inhibitors, confirmation, cell lysate, luminescence. shares compounds with HSP90 refold inh. rabbit reticulocyte lysate, luciferase refolding luminescence, 3 h. inhibition, % at 5.9 µM. actives 64% (n = 2,300); in the data active means inhibition above about 18%
FLuc counter – firefly luciferase inhibitors, HSP90 counter-screen, confirmation, artefact control for HSP90 inhibitor project, biochemical, luminescence, triplicate; shares compounds with HSP90 refold inh; actives 48% (n = 2,300); purified native firefly luciferase; inhibition, % at 5.9 µM;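 active means inhibition above the mean inhibition of all tested sample wells plus 3 SD, cut at about 10% in these data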
Target sequence (P08659 whole entry, looked up): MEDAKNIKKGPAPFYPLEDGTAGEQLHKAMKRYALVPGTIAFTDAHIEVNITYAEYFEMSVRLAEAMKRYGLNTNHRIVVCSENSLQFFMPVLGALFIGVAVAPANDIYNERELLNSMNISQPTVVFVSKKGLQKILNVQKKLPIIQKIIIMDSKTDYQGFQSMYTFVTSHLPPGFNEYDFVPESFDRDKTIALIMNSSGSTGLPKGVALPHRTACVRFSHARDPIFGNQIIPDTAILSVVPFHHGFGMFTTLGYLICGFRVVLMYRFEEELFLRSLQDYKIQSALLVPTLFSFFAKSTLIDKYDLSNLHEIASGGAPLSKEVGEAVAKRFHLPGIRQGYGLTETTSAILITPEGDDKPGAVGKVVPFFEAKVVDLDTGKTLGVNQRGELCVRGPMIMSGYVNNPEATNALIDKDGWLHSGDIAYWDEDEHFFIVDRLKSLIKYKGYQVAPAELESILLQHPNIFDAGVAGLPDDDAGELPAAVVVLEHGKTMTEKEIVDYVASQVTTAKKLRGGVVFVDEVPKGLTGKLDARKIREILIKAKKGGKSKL
Of the large screens only hits and unclear results are named; the others gave an inactive call (follow-up assays come after a bar, where shown).

O=C(/C=C/c1ccc([N+](=O)[O-])cc1)N(c1ccccn1)C1CCCCC1	none
Cc1ccc2c(CN(C)Cc3cccc(Cl)c3)cc(=O)oc2c1C	none
COc1ccc(N2C(=O)/C(=C\c3ccco3)N=C2SCC(=O)NC(C)(C)C)cc1Cl	HSF1 activator inconclusive
Cc1ccnn1CC(=O)N/N=C/c1cn[nH]c1-c1ccc(F)cc1	none
O=C(Nc1ccc2c(c1)OCCO2)Nc1ccc2c(c1)OCO2	HSP90 refold inh 19 | HSP90 confirm 41 | FLuc counter 30
O=C(O)c1ccc(N/N=C/c2ccc3nccnc3c2)cc1	HSP90 refold inh 91.5, HSF1 inhib -81.0 | HSP90 confirm 92.2 | FLuc counter 85.1
Cc1ccc(NC(=O)/C=N/OCC(=O)NCc2ccccc2Cl)cc1	none
CCc1cc2c(=O)n(Cc3ccco3)c(SCC(=O)NCC3CCCO3)nc2s1 (stereo unspecified)	none
O=C1c2ccccc2C(=O)N1n1c(=O)[nH]c2ccccc2c1=O	none (no result: HSF1 activator, HSF1 inhib)
COCCN(C(=O)c1cc2c(s1)CCCCC2)c1c(N)n(Cc2ccccc2)c(=O)[nH]c1=O	none (no result: HSP90 refold inh, FID counter, HCV NS3 hel inh)
CCOC(=O)c1nc(N/N=C/c2ccccc2)sc1Br	HSP90 refold inh 21.1 | HSP90 confirm 27.8 | FLuc counter inactive
Cc1ccc(/C=C2\SC(=S)N(NS(=O)(=O)c3ccc(C)cc3)C2=O)cc1	none
CC(=O)Nc1c(O)nc(SCC(=O)Nc2c(C)cccc2C)[nH]c1=O	none
O=C(O)CC1SC(N/N=C/c2ccc(Br)cc2)NC1=O (stereo unspecified)	HSP90 refold inh 17.2 | HSP90 confirm 24.1 | FLuc counter inactive
CCCCSc1nnc(CSc2ncccn2)n1C	none
CCc1ccc(S(=O)(=O)/N=C2\C=C(Nc3cccc(C(=O)O)c3)C(=O)c3ccccc32)cc1	HSP90 refold inh 69.2 | HSP90 confirm 81.7 | FLuc counter inactive
O=C1CC(c2ccc3c(c2)OCCO3)Oc2ccc([N+](=O)[O-])cc21 (stereo unspecified)	HSP90 refold inh 55 | HSP90 confirm 66 | FLuc counter 64
NC(=S)N/N=C/c1ccc(-c2ccccc2)o1	none
O=C(Nc1ccc2c(c1)OCCO2)c1cc2ccccc2o1	HSF1 activator 60.8, HSP90 refold inh 24.4 | HSP90 confirm 38.9 | FLuc counter 26.5
CCOc1ccc(NC(=O)C2CCC(C)(C(=O)O)C2(C)C)cc1 (stereo unspecified)	none
C(=N\Nc1nc2ccccc2[nH]1)/c1ccccn1	HSP90 refold inh 79 (no result: HCV core dimer) | HSP90 confirm 88 | FLuc counter 85
O=C(N/N=C/c1cc(O)ccc1Br)c1cccnc1	HSP90 refold inh 36.9 | HSP90 confirm inactive | FLuc counter inactive
COc1cc2c(cc1OC)C(C)N(C(=O)c1ccc(Cl)c(S(=O)(=O)N3CCCCC3)c1)CC2 (stereo unspecified)	none
Cc1cc(=O)[nH]c(N/N=C/c2ccccn2)n1	none
N#Cc1c(NC(=O)c2nc3ncccn3n2)sc2c1CCCCC2	HSP90 refold inh 65 (no result: HSF1 activator, HSF1 inhib) | HSP90 confirm 78 | FLuc counter 28
CC(C)(C)S(=O)(=O)c1ccccc1C(=O)O	none
CC(=O)Nc1ccc(NC(=O)COc2ccc([N+](=O)[O-])cc2)cc1	none
O=C(N/N=C/c1cccc([N+](=O)[O-])c1)c1ccc(Br)cc1	none
CN1C(C(=O)NCc2ccco2)=CC(c2ccc(F)cc2)=NS1(=O)=O	HSP90 refold inh 56 | HSP90 confirm inactive | FLuc counter inactive
CCc1nnc(NC(=O)CSc2nnc(CNc3ccc(F)cc3)n2C2CCCCC2)s1	none
O=C(/C=C\Nc1ccc2c(c1)OCO2)c1ccccn1	HSP90 refold inh 71.3, HSF1 inhib -71.7 | HSP90 confirm 95.6 | FLuc counter 90.3
COC(=O)C(Cc1ccc(O)cc1)NC(=O)c1ccc2c(c1)OCCO2 (stereo unspecified)	HSP90 refold inh 26.0 | HSP90 confirm 40.7 | FLuc counter 28.1
O=C(O)c1ccccc1C(=O)NNc1ccc(F)cc1	none
O=C(N1CCOCC1)C12CC3CC(C1)CC(C(=O)N1CCOCC1)(C3)C2	none
C/C(=N\Nc1ccc(Cl)c(C(=O)O)c1)c1ccc[nH]1	HSP90 refold inh 34.7 | HSP90 confirm 22.4 | FLuc counter inactive
N#CCc1c(C#N)c(N)nc(N2CCN(C=O)CC2)c1C#N	none
CCCn1cc(CN2CCC(n3nccc3NC(=O)CCOc3ccccc3)CC2)c(C)n1	none
COc1ccccc1N1CCN(C(=O)c2sc3nc(-c4ccc(F)cc4)cn3c2C)CC1	none
CCc1nnc(NC(=O)CCC(=O)N2CCN(c3ccccn3)CC2)s1	none
Cc1ccc(C(=O)Nc2ccc3c(c2)OCCO3)c(Cl)c1	HSP90 refold inh 59 | HSP90 confirm 75 | FLuc counter 68
Cc1c(NC(=S)NC(=O)c2cc3ccccc3o2)cccc1C(=O)O	HSP90 refold inh 20.6 | HSP90 confirm 20.0 | FLuc counter inactive
O=C(N/C(=C\c1cccc([N+](=O)[O-])c1)C(=O)N1CCOCC1)c1ccco1	none
Clc1ncccc1-c1nnn(-c2ccccc2)n1	HSP90 refold inh 20.8 | HSP90 confirm 17.2 | FLuc counter inactive
Nc1cc(N)cc(-c2nc3ccccc3o2)c1	none (no result: HSP90 refold inh, FID counter, HCV NS3 hel inh)
O=C1C(Nc2ccc(O)cc2)=C/C(=N/S(=O)(=O)c2cccs2)c2ccccc21	HSP90 refold inh 72.9, HSF1 inhib -92.9 (no result: HCV core dimer) | HSP90 confirm 91.4 | FLuc counter inactive
Cc1cccc(C(=O)N2CCN(c3ccc(C(F)(F)F)cn3)CC2)c1C	HSP90 refold inh 38.4 | HSP90 confirm inactive | FLuc counter inactive
CCCSc1nc(SCC(=O)NCc2ccccc2)c2c3c(sc2n1)COC(C)(CC)C3 (stereo unspecified)	HSP90 refold inh 28 | HSP90 confirm inactive | FLuc counter inactive
CC(C)(C)c1ccc(C(=O)Nc2nnc(SCC(=O)NCC3CCCO3)s2)cc1 (stereo unspecified)	HSP90 refold inh 35.6 | HSP90 confirm 53.9 | FLuc counter 45.1
